Values belong to the compound of their own block, whether it stands above or below them.
Columns and labels:
[1] = biological target: Wee1-like protein kinase (Homo sapiens) (UniProt P30291); assay: Inhibition of human recombinant Wee1 at 500 nM in presence of ATP by radiometric assay relative to control
[2] = biological target: SRSF protein kinase 2 (Homo sapiens) (UniProt P78362); assay: Inhibition of human recombinant SRPK2 at 500 nM in presence of ATP by radiometric assay relative to control
Chain of SRSF protein kinase 2 (Homo sapiens) (P78362 whole entry, looked up): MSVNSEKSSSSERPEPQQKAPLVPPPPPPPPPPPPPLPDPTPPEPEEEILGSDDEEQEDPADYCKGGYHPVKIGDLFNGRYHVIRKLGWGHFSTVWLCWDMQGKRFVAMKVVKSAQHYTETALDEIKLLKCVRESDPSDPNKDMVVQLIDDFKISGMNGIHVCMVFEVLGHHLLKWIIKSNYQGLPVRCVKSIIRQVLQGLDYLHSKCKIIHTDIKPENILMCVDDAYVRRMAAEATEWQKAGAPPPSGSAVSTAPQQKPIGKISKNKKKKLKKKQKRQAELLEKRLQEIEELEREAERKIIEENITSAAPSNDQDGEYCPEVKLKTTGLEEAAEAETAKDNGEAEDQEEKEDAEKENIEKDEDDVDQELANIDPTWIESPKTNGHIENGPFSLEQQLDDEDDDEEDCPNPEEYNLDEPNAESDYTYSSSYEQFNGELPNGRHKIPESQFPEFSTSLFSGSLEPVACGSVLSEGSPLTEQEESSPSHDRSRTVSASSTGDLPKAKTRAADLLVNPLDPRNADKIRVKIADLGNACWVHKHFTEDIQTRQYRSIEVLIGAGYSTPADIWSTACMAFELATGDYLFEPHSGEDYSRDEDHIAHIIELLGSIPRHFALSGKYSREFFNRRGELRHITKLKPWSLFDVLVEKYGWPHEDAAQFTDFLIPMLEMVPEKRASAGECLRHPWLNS

[3] = biological target: T1, Serine/threonine-protein kinase TBK1 (Homo sapiens) (UniProt Q9UHD2); assay: Inhibition of human recombinant TBK1 at 500 nM related to control ULK1
T1 sequence (whole entry): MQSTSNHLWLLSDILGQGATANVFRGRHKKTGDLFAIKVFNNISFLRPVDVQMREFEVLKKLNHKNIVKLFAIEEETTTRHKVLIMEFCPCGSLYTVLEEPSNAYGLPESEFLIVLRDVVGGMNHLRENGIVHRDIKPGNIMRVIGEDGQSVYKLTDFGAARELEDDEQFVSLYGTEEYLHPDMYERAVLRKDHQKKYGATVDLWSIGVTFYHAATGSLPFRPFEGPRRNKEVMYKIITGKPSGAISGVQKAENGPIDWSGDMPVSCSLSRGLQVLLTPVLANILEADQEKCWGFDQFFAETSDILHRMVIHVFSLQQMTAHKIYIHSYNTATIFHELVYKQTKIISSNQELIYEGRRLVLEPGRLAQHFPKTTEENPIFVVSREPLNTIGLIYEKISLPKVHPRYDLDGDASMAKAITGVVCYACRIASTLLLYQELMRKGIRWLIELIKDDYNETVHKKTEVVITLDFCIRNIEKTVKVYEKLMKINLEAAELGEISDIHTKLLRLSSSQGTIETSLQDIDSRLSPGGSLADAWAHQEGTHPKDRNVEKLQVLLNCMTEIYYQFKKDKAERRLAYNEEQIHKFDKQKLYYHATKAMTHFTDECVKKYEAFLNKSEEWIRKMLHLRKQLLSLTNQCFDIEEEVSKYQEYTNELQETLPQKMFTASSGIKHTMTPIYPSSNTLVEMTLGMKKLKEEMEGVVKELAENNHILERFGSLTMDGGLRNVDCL

[4] = biological target: T2, Serine/threonine-protein kinase ICK (Homo sapiens) (UniProt Q9UPZ9); assay: Inhibition of human recombinant ICK at 500 nM related to control ULK1
T2 sequence (whole entry): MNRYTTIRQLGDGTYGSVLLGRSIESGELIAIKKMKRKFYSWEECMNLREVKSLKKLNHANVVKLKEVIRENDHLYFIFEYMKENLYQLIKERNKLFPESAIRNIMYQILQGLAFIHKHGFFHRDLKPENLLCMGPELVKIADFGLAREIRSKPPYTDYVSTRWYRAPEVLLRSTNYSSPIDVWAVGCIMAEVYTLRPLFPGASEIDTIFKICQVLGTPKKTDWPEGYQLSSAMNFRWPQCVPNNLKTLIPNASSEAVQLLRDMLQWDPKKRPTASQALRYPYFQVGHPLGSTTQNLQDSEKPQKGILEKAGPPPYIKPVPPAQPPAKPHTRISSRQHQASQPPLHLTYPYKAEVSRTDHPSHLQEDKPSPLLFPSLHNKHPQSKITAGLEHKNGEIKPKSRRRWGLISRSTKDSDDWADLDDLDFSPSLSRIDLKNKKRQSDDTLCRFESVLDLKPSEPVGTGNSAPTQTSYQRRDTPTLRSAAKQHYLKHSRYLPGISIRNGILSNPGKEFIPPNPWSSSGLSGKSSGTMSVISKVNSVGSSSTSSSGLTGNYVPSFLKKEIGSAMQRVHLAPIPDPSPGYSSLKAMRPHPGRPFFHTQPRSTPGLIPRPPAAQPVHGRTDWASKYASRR

[5] = biological target: Vascular endothelial growth factor receptor 1 (Homo sapiens) (UniProt P17948); assay: Inhibition of human recombinant FLT1 at 500 nM related to control ULK1
Chain of Vascular endothelial growth factor receptor 1 (Homo sapiens) (P17948 whole entry): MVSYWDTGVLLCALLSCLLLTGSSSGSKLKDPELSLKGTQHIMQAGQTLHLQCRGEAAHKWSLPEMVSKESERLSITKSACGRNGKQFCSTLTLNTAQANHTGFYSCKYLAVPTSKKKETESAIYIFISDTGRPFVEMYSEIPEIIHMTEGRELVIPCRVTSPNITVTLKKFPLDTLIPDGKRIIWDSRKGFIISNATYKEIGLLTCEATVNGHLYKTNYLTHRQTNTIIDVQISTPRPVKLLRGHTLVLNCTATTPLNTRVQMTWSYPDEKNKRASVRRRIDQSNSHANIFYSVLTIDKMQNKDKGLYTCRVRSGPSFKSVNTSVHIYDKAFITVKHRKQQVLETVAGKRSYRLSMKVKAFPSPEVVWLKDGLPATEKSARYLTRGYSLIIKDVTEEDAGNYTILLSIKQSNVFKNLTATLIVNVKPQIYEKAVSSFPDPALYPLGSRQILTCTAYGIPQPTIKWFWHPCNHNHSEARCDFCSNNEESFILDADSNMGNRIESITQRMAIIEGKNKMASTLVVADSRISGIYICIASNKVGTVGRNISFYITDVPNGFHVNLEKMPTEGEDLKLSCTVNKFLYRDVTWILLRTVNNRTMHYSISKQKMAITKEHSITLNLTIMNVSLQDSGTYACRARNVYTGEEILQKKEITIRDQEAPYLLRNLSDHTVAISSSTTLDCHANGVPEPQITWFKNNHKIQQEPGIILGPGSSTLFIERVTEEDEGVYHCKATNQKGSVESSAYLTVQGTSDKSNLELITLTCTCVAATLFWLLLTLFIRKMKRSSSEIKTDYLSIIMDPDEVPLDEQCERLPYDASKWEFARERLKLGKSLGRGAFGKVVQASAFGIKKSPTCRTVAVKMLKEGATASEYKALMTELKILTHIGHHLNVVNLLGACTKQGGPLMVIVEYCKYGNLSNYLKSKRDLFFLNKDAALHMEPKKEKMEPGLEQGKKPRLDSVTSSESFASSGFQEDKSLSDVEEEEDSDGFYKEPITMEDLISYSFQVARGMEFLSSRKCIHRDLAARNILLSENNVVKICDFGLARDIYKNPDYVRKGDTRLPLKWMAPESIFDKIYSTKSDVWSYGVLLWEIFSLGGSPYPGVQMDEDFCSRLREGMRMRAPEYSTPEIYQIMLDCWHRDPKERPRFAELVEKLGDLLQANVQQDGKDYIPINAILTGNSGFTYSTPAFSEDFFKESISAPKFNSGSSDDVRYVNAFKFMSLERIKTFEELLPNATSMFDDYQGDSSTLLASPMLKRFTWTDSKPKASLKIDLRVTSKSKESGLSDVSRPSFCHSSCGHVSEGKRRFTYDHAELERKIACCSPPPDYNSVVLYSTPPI

[6] = biological target: Cyclin-dependent kinase 4 (Homo sapiens) (UniProt P11802); assay: Inhibition of human recombinant CDK4 at 15 nM in presence of ATP by radiometric assay relative to control
Chain of Cyclin-dependent kinase 4 (Homo sapiens) (P11802 whole entry): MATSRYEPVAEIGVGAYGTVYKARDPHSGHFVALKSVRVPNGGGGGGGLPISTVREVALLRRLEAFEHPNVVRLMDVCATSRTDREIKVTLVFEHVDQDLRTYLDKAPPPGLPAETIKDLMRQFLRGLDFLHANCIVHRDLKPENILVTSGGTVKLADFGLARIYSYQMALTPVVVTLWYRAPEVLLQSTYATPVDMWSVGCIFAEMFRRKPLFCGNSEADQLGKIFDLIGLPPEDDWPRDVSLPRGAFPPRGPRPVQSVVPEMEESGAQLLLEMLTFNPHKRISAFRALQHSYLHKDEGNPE

[7] = biological target: Interferon-induced, double-stranded RNA-activated protein kinase (Homo sapiens) (UniProt P19525); assay: Inhibition of human recombinant PKR at 15 nM in presence of ATP by radiometric assay relative to control
Chain of Interferon-induced, double-stranded RNA-activated protein kinase (Homo sapiens) (P19525 whole entry, the tested form may be a part): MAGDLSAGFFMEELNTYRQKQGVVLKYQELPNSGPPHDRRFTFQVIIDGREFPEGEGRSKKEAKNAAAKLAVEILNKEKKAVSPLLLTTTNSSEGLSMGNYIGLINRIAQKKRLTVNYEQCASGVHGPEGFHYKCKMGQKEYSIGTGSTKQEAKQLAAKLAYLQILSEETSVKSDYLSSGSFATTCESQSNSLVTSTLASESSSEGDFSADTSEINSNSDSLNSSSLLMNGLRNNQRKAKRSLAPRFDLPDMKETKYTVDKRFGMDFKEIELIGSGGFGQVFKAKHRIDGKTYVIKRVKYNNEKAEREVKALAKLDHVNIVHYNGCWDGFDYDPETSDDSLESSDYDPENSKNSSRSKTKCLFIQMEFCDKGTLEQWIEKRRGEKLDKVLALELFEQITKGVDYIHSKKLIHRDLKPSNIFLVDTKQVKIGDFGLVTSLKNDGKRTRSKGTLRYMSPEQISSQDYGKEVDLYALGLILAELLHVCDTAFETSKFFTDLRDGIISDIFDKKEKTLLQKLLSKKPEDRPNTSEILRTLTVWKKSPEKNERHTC

[8] = biological target: PAS domain-containing serine/threonine-protein kinase (Homo sapiens) (UniProt Q96RG2); assay: Inhibition of human recombinant PASK at 15 nM related to control ULK1
[9] = biological target: Phosphorylase b kinase gamma catalytic chain, skeletal muscle/heart isoform (Homo sapiens) (UniProt Q16816); assay: Inhibition of human recombinant PHKg1 at 15 nM in presence of ATP by radiometric assay relative to control
[10] = biological target: Calcium/calmodulin-dependent protein kinase type II subunit alpha (Homo sapiens) (UniProt Q9UQM7); assay: Inhibition of human recombinant CaMK2a at 15 nM in presence of ATP by radiometric assay relative to control
[11] = biological target: Mitogen-activated protein kinase 9 (Homo sapiens) (UniProt P45984); assay: Inhibition of human recombinant JNK2 at 40 nM related to control ULK1
[12] = biological target: Serine/threonine-protein kinase PAK 3 (Homo sapiens) (UniProt O75914); assay: Inhibition of human recombinant PAK3 at 40 nM in presence of ATP by radiometric assay relative to control
[13] = biological target: Ribosomal protein S6 kinase alpha-2 (Homo sapiens) (UniProt Q15349); assay: Inhibition of human recombinant RSK3 at 40 nM related to control ULK1
[14] = biological target: 5'-AMP-activated protein kinase catalytic subunit alpha-2 (Homo sapiens) (UniProt P54646); assay: Inhibition of human recombinant AMPKa2 at 40 nM related to control ULK1
How it was run: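 Radiometric activity assays in a panel of 327 human recombinant kinases, each run in duplicate at one inhibitor concentration. Activity remaining is expressed as percent of vehicle control, and percent inhibition is calculated as 100% minus percent activity remaining.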

[15] = biological target: Serine/threonine-protein kinase MARK2 (Homo sapiens) (UniProt Q7KZI7); assay: Inhibition of human recombinant MARK2 at 40 nM related to control ULK1
Chain of Serine/threonine-protein kinase MARK2 (Homo sapiens) (Q7KZI7 whole entry): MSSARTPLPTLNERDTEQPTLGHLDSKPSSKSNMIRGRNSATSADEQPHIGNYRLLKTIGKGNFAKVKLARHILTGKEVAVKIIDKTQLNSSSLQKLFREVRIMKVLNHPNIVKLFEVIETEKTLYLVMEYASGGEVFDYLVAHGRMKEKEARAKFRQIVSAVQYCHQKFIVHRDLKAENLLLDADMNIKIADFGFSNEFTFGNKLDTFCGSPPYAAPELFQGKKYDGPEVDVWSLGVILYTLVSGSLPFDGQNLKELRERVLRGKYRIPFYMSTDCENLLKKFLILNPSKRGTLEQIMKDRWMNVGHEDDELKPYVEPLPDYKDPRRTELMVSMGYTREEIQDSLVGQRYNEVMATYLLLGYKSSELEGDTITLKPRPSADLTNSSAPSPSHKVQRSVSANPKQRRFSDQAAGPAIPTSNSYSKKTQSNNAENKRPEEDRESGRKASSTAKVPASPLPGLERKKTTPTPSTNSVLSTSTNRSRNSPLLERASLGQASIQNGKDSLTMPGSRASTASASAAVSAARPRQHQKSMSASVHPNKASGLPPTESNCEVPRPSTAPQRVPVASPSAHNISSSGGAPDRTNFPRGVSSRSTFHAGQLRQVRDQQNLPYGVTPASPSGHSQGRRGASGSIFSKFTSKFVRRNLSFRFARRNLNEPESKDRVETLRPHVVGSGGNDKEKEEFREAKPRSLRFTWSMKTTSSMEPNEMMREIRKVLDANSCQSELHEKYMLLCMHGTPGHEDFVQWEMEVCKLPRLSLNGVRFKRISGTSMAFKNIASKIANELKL

[16] = biological target: Dual specificity protein kinase CLK2 (Homo sapiens) (UniProt P49760); assay: Inhibition of human recombinant CLK2 at 40 nM in presence of ATP by radiometric assay relative to control
Chain of Dual specificity protein kinase CLK2 (Homo sapiens) (P49760 whole entry, looked up): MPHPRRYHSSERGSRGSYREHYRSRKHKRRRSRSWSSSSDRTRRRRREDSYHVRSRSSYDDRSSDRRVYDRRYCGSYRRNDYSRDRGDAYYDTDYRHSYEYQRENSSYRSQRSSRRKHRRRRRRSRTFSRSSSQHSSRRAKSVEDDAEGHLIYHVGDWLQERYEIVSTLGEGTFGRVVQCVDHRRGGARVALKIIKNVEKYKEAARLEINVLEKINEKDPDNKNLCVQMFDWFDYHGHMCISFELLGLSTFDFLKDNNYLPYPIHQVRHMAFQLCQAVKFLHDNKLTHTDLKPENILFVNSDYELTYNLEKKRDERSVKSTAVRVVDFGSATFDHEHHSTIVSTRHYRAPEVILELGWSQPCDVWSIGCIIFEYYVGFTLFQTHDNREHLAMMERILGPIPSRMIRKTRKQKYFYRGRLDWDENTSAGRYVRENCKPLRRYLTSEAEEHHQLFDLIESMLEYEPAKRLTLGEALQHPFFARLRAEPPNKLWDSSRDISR

[17] = biological target: Dual specificity protein kinase CLK4 (Homo sapiens) (UniProt Q9HAZ1); assay: Inhibition of human recombinant CLK4 at 40 nM related to control ULK1
[18] = biological target: Serine/threonine-protein kinase SIK2 (Homo sapiens) (UniProt Q9H0K1); assay: Inhibition of human recombinant QIK at 40 nM in presence of ATP by radiometric assay relative to control

Chain of Wee1-like protein kinase (Homo sapiens) (P30291 whole entry, looked up): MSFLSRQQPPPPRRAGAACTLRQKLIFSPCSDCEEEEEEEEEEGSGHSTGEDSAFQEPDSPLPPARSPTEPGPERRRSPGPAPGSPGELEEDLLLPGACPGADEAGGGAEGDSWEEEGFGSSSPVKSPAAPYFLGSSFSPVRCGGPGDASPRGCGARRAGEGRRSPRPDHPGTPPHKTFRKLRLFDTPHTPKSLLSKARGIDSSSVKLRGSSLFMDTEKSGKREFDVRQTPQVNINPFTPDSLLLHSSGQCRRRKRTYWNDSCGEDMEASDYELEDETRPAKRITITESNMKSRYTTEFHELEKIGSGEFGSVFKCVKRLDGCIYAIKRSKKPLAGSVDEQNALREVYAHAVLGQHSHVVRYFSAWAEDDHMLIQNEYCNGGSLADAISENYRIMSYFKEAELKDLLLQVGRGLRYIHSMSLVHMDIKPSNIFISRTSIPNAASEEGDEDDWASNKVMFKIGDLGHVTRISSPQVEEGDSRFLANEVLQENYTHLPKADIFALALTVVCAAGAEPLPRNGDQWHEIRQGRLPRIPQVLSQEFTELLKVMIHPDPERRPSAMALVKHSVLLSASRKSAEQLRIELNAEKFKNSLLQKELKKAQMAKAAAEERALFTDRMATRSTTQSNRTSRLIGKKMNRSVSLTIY

- inhibition [1]: 16%
- inhibition [2]: 5%
- fold change (FC) [3]: 0
- fold change (FC) [4]: 0.04
- fold change (FC) [5]: 0.03
SMILES: CNC(=O)c1ccccc1Oc1nc(Nc2cc(OC)c(OC)c(OC)c2)ncc1Br

- inhibition [6]: 11%
- inhibition [7]: 2%
- fold change (FC) [8]: 0
- inhibition [9]: 51%
- inhibition [10]: 41%
SMILES: CC(C)[C@H](NC(=O)c1cc(-c2cnn3cc(-c4ccc(OCCN5CCCCC5)cc4)cnc23)cs1)C(F)(F)F

- fold change (FC) [11]: 0.01
- inhibition [12]: 0%
- fold change (FC) [13]: 0
- fold change (FC) [14]: 0.1
- fold change (FC) [15]: 0.16
- inhibition [16]: 19%
- fold change (FC) [17]: 0.71
- inhibition [18]: 54%
SMILES: O=C(N[C@@H](C1CC1)C(F)(F)F)c1cc(-c2cnn3cc(-c4ccc(F)cc4)cnc23)cs1

Source: ChEMBL document CHEMBL5653631, “A Potent and Selective ULK1 Inhibitor Suppresses Autophagy and Sensitizes Cancer Cells to Nutrient Stress” (iScience, 2018)
